Measured values taken from article PMC7468319 (Acta Pharmacologica Sinica, 2019).
pIC50: −log10 of the molar value.

Columns and labels:
BTK [1] = assay: Western blot, phosphorylation of BTK at Tyr223 in TMD8 cells; type: cell-based, human; conditions: Tyr223, 4 h
BTK [2] = molecular target: BTK (Homo sapiens, UniProt Q06187); type: biochemical
TMD8 cells = assay: Annexin V-FITC apoptosis analysis by flow cytometry; type: cell-based, human; conditions: TMD8, 72 h, untreated control 12.77%
[3] = test system: Rb, phosphorylated Rb, and cyclin D1; assay: Western blot of G1 phase related proteins; type: cell-based, human; conditions: TMD8, 48 h
PARP and caspase 3 = assay: Western blot of cleaved PARP and cleaved caspase 3; type: cell-based, human; conditions: TMD8, Western blot
EGFR [4] = molecular target: T1, EGFR (Homo sapiens, UniProt P00533); assay: Kinase selectivity ELISA at 1000 nM, EGFR; type: biochemical
T1 sequence (P00533 25-1210): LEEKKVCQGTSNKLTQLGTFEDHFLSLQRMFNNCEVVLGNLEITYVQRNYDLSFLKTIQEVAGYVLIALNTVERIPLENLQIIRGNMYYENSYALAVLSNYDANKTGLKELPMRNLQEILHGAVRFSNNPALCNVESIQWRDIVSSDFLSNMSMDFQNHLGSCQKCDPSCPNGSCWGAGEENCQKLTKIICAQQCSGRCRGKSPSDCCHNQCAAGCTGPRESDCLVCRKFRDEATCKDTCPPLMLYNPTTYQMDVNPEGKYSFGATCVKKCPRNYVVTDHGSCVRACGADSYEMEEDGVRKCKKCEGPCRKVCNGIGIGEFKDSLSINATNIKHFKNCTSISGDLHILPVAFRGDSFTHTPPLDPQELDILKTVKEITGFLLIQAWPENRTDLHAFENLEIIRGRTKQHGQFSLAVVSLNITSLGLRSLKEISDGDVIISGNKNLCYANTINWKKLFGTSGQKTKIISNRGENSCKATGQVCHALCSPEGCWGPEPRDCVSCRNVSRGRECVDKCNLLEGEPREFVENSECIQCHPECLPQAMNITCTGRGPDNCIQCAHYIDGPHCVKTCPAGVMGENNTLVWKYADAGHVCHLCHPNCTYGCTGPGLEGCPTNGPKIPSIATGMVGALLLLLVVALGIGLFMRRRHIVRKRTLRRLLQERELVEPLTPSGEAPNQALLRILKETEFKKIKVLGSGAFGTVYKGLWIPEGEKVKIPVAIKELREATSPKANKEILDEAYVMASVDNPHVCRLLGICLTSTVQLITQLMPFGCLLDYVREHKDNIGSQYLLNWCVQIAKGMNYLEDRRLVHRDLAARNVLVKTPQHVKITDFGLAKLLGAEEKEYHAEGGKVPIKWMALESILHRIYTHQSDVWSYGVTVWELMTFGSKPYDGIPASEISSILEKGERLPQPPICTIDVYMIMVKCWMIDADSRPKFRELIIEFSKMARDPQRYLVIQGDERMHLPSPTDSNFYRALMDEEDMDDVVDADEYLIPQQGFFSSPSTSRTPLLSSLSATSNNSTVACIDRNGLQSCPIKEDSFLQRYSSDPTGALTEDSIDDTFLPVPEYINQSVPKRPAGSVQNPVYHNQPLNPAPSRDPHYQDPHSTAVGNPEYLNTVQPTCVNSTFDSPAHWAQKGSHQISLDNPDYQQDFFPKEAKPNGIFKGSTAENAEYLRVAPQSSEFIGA
Summary of the method: (§1)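 ELISA-based kinase activity assay using commercially sourced recombinant kinases, with absorbance read at 490 nm. Each test compound was profiled at 1000 nM against a panel of 35 kinases, and percent inhibition was determined for each kinase.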

ErbB2 = ErbB2 (Homo sapiens, UniProt P04626); assay: Kinase selectivity ELISA at 1000 nM, ErbB2; type: biochemical
Chain of ErbB2 (P04626 23-1255): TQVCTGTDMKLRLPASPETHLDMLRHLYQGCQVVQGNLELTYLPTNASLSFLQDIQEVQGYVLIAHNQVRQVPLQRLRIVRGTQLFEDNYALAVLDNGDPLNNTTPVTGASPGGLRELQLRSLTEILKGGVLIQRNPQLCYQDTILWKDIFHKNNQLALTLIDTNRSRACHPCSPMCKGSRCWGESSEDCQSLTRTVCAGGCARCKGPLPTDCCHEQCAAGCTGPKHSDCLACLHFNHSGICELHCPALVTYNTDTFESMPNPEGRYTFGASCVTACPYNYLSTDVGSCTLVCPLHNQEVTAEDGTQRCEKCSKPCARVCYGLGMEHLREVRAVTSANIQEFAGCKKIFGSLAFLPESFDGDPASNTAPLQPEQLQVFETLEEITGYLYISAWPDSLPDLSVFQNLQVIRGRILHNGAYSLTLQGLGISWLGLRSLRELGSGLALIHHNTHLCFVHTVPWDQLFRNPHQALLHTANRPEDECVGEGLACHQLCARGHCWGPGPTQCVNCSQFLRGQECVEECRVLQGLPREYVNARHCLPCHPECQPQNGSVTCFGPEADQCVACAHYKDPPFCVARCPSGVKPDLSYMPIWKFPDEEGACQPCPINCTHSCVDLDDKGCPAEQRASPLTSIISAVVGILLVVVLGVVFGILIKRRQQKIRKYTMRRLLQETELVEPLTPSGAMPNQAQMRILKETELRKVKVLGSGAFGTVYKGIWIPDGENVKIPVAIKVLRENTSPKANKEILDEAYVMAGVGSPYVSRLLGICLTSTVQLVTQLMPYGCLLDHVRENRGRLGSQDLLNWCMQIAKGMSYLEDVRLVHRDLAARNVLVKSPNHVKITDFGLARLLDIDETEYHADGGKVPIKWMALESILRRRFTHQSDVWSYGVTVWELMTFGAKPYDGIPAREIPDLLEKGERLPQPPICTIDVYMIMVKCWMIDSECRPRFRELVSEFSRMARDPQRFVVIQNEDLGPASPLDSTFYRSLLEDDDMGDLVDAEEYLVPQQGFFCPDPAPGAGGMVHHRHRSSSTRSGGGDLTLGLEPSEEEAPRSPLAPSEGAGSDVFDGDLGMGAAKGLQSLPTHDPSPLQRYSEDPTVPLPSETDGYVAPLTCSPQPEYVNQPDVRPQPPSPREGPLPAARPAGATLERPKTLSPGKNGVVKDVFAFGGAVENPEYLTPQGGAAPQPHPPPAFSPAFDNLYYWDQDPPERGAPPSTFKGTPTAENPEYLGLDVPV
Summary of the method: as §1

ErbB4 = ErbB4 (Homo sapiens, UniProt Q15303); assay: Kinase selectivity ELISA at 1000 nM, ErbB4; type: biochemical
Summary of the method: as §1

ITK = molecular target: T2, ITK (Homo sapiens, UniProt Q08881); assay: Kinase selectivity ELISA at 1000 nM, ITK; type: biochemical
T2 sequence (Q08881 1-620): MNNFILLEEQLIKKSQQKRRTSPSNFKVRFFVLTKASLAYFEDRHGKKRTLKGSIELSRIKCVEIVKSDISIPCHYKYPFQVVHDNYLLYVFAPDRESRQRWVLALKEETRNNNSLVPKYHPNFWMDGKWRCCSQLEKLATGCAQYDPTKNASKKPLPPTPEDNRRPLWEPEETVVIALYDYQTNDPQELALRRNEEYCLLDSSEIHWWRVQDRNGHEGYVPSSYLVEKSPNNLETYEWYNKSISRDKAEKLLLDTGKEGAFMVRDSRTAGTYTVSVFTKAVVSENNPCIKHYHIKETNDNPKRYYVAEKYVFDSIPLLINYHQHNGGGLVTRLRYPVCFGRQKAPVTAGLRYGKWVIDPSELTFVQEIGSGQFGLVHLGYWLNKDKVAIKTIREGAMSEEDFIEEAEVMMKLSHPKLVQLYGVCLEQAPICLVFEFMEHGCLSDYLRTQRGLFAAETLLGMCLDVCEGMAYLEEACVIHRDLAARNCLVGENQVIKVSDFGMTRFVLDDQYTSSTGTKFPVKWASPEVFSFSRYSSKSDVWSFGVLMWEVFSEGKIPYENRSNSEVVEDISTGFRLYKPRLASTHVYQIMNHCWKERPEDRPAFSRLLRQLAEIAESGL
Summary of the method: as §1

panel of 35 kinases = assay: Kinase selectivity profile, panel of 35 kinases; type: biochemical; conditions: 1000 nM
Summary of the method: as §1

EGFR [5] = molecular target: T1, EGFR; conditions: read-out: IC50 against EGFR; in vitro enzymatic activity; cited from earlier work

Chain of BTK (Homo sapiens, UniProt Q06187) (Q06187 whole entry): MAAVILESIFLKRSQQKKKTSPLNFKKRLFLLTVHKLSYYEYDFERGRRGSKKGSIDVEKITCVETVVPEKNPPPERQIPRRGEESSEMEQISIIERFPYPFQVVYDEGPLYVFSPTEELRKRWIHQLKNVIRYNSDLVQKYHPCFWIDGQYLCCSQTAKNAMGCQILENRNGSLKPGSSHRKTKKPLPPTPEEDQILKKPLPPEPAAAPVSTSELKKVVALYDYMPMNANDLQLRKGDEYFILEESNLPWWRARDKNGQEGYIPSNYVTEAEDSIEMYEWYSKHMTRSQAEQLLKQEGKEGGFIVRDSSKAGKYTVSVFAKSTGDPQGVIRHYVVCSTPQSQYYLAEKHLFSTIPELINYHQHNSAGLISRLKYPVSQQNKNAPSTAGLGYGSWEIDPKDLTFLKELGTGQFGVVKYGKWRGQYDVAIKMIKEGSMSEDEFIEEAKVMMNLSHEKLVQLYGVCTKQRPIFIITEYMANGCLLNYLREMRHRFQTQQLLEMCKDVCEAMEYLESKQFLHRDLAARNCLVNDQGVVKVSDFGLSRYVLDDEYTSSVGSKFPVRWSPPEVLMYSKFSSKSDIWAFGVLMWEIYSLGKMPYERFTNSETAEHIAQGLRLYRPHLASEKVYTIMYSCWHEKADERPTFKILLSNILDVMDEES

Row | SMILES | phosphorylation of BTK in TMD8 cells (BTK [1]) | selectivity for BTK than for EGFR (BTK [2]; IC50 EGFR vs IC50 BTK) | pIC50 (BTK [2]; read-out: IC50 against BTK, ELISA-based kinase assay) | apoptosis rate (TMD8 cells; 10 nM) [%] | apoptosis rate (TMD8 cells; 100 nM) [%] | apoptosis rate (TMD8 cells; 1000 nM) [%] | levels of Rb, phosphorylated Rb, and cyclin D1 proteins [3] | cleavage of PARP and caspase 3 proteins (PARP and caspase 3) | inhibition of EGFR (EGFR [4]) | inhibition of ErbB2 (ErbB2) | inhibition of ErbB4 (ErbB4) | inhibition of ITK (ITK) | inhibition of the other kinases tested (panel of 35 kinases) | number of kinases with greater than 50% inhibition (panel of 35 kinases) | pIC50 (EGFR [5])
1 | C=CC(=O)N1CCC[C@@H](n2nc(-c3ccc(Oc4ccccc4)cc3)c3c(N)ncnc32)C1 [ibrutinib] | effectively suppressed | – | – | – | – | – | – | – | – | – | – | – | – | – | –
2 | C=CC(=O)Nc1cccc(N2C(=O)OC(C)c3cnc(Nc4ccc(N5CCN(C)CC5)cc4OC)nc32)c1 (centres unmarked) [Compound 2, N-(3-(7-((2-methoxy-4-(4-methylpiperazin-1-yl)phenyl)amino)-4-methyl-2-oxo-2H-pyrimido[4,5-d][1,3]oxazin-1(4H)-yl)phenyl)acrylamide] | effectively suppressed | greater than 6 fold | 8.15 | 44.46 | 57.95 | 69.46 | reduction | increased in a dose-dependent manner | greater than 50% | greater than 50% | greater than 50% | greater than 50% | did not appreciably inhibit | seven | 7.32
3 | CC#CC(=O)N1CCC[C@H]1c1nc(-c2ccc(C(=O)Nc3ccccn3)cc2)c2c(N)nccn12 [ACP-196, acalabrutinib] | effectively suppressed | – | – | – | – | – | – | – | – | – | – | – | – | – | –
